# MrgX1 antag – antagonists of human MrgX1 receptor, primary screen, HEK293 cells, Fluo-4 calcium flux | Mas-related G-protein coupled receptor member X1 (Homo sapiens), Q96LB2 | BAM8-22 antagonism; active compounds read low | B-score at 10 µM | actives 1.3% (n = 310,000) | AID 588676, 2011;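 active = calcium-response B-score plate-corrected more than 3 library SD below zero, starting fluorescence within 5 deviations, no agonist response on first addition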;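 note: peak minus trough fluorescence over baseline after final BAM8-22 challenge near maximal dose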
# RGS4 act – RGS4 potentiators or activators, primary screen, cell-based, HEK293 M3R inducible RGS4, calcium flux; carbachol calcium flux Fluo4; active compounds read low; B-score at 10 µM; actives 0.92% (n = 310,000); AID 463111, 2010;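 active = B-score of the integrated calcium signal more than 4 SD below the library mean, with starting fluorescence not abnormally high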;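 note: negative B-score means reduced calcium response which marks RGS4 activation or potentiation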
#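 Material: M3R-expressing HEK293 line, RGS4 induced by doxycycline | Schedule: Overnight RGS4 induction, 30 min dye load 37 °C, 20 min compound RT | Measured by: Fluo4 fluorescence kinetic imaging of calcium | Read-out: Integrated calcium ratio converted to B score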
# MrgX1 agonist – agonists of human MrgX1 receptor, primary screen, HEK293 cells, Fluo-4 calcium flux; B-score at 10 µM; Fluo-4 calcium fluorescence, agonist mode; active compounds read high; Mas-related G-protein coupled receptor member X1 (Homo sapiens), Q96LB2; actives 0.44% (n = 310,000);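 active = calcium response B-score plate-corrected fluorescence ratio at least 3 library SD, with starting fluorescence B-score inside 5 SD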
#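 Test system: Stable human MrgX1 HEK293 cell line | Schedule: Overnight plating before 1 h dye loading | Read-out basis: Baseline-normalised fluorescence change ratio, B-scored | Detection: Kinetic calcium dye fluorescence, Fluo-4 NW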
# PHOSPHO1 block – PubChem AID 1565. actives 1.1% (n = 290,000). inhibition, % at 13.3 µM. recombinant PHOSPHO1, absorbance phosphatase assay. Phosphoethanolamine/phosphocholine phosphatase (Homo sapiens), Q8TCT1; in the data active = inhibition above about 60%
# Target sequence (Q8TCT1 whole entry, looked up): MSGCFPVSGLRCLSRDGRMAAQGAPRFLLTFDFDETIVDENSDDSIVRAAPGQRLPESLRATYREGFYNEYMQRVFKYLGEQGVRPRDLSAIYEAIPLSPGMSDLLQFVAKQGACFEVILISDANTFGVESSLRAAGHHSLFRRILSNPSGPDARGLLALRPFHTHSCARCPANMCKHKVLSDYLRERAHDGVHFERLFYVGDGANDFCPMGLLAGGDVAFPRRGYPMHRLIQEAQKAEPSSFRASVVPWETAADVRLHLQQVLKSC
# MrgX1 PAM – positive allosteric modulators of MrgX1, primary screen, HEK293 cells, Fluo-4 calcium flux | Mas-related G-protein coupled receptor member X1 (Homo sapiens), Q96LB2 | AID 588675, 2011 | actives 0.63% (n = 310,000) | FDSS; active compounds read high | B-score at 10 µM;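 active = plate-corrected calcium response at least 3 library SD above typical, normal starting fluorescence, not activating the receptor alone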;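 note: compound read alongside a low EC10 to EC30 dose of BAM8-22 agonist; peak minus trough fluorescence over baseline measured at the second addition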
# RGS4 inh – RGS4 inhibitors, primary screen, cell-based, HEK293 M3R inducible RGS4, calcium flux. AID 463165, 2010. actives 0.45% (n = 310,000). B-score at 10 µM. Fluo-4 calcium flux; active compounds read high; triggered by carbachol at its EC20. Regulator of G-protein signaling 4 (Homo sapiens), P49798;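 active = B-score, a plate-corrected calcium signal, over three deviations above library mean, with baseline fluorescence within five deviations of library mean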;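 note: RGS4 expression induced by doxycycline in cells with stable M3 receptor; B-score is computed from the integrated fluorescence ratio over baseline after carbachol; higher B-score means a larger calcium signal and so more RGS4 inhibition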
# * marks the source's active call; other numbers are inactive results; i = inactive; . = not tested or not shown. This is a sample that favours compounds with a hit; in the whole collection about 4.5% have one here.
SMILES,MrgX1 antag,RGS4 act,MrgX1 agonist,PHOSPHO1 block,MrgX1 PAM,RGS4 inh
O=C(COCc1cc(-c2ccc3c(c2)OCO3)on1)N1CCCCC1,i,i,i,12.1,i,i
CC(=O)Nc1ccc(S(=O)(=O)NCC2CCC(C(=O)N3CC(C)CC(C)C3)CC2)cc1 (stereo not drawn),i,i,i,24.8,i,i
COc1cc(C(=O)N/N=C/c2ccc(OC(=O)c3cccc(C)c3)c(OC)c2)ccc1O,i,-7.06*,i,40.3,i,i
COC(=O)C1=C(C(=O)OC)[C@@H]2N(C)c3ccc(OC)cc3[C@@]23C[C@@H](C(=O)OC)N(S(=O)(=O)c2ccc(OC)cc2)C3=N1,i,i,i,22.1,i,i
O=C(O)c1ccccc1-c1ccccc1C(=O)Nc1ccc(-c2nc3cc(Cl)ccc3o2)cc1,-5.55*,i,i,-3.1,i,i
CC(C)(C)c1cn(-c2ccc(Cl)cc2)c(=S)[nH]1,i,i,i,73.8*,i,i
OCCCNCc1ccc(N(c2ccccc2)c2ccccc2)cc1,i,-7.29*,i,-38.2,i,i
COc1cccc(-c2ccc(NC(=O)C3CCCN(Cc4cnc(C)n4C)C3)cc2)c1 (stereo not drawn),i,-7.09*,i,16.2,i,i
O=C(NN1C(=O)C2C(c3ccccc3)C=CC(c3ccccc3)C2C1=O)c1cccc(Br)c1 (stereo not drawn),i,-10.1*,i,-8.9,i,i
OCCOCCN1CCN(C2=Nc3ccccc3Sc3ccccc32)CC1,i,i,i,15.1,i,i
COc1ccc(C(=O)NCC(=O)OCC(=O)Nc2cccc(S(=O)(=O)N3CCCC3)c2)cc1,i,i,i,19.9,i,i
O=C(c1ccccc1Br)N1N=C(c2ccccc2)CC1c1ccccc1F (stereo not drawn),i,-7.95*,i,17.5,i,i
CCC(=O)NC(c1cccc([N+](=O)[O-])c1)c1c(OC(C)=O)ccc2ccccc12 (stereo not drawn),i,i,i,4.9,i,i
CCCn1c(SCC(=O)N2N=C3/C(=C/c4ccc(OC)cc4)CCCC3C2c2ccc(OC)cc2)n[nH]c1=O (stereo not drawn),-5.14*,i,i,-14.7,i,i
COc1ccc(C(=O)CC(CC(=O)c2ccc(OC)cc2)C(=O)O)cc1,i,i,i,.,i,i
NC(=O)C1CCN(CC(=O)N2N=CCC2c2ccccc2)CC1 (stereo not drawn),-5.8*,i,i,19.9,i,i
CC(C)c1ccccc1NC(=O)CNCCOc1ccccc1F,i,-7.15*,i,27.0,i,i
COc1ccc(S(=O)(=O)N2CCN(C(=O)N3CCOCC3)C2C)cc1 (stereo not drawn),i,i,i,12.0,i,i
CCOC(=O)CSc1nc2sc3c(c2c(=O)n1-c1ccc(OCC)cc1)CCN(C)C3,i,i,i,15.9,i,i
CN1CCN(CCCC(=O)c2ccc(F)cc2)CC1,i,i,i,33.3,i,i
COc1cccc(NC(=O)c2ccc3c(c2)OCCO3)c1,.,i,.,14.4,.,i
CC1(C)OC(=O)C(=CNn2cnc3ccccc3c2=O)C(=O)O1,i,i,i,63.0*,i,i
Cc1cc(C)c2cc(C(c3nnnn3C3CCCC3)N3CCOCC3)c(=O)[nH]c2c1 (stereo not drawn),i,i,i,102.7*,i,i
